# Bioassay records from PubChem BioAssay.
# Most compounds without a hit are left out; they make up all but 2% or so of the library.
# APJ antag: blocks the human apelin receptor APJ | P35414 | CHO-K1 APJ beta-arrestin complementation, luminescence | inhibition, % at 20 µM | 330,000 tested, 0.32% active | AID 2521;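 active = inhibition above about 40% at 20 µM, limit read from the data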;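 note: cells challenged with 10 nM apelin-13 agonist together with compound; plate controls were apelin-13 plus DMSO wells for no effect and DMSO wells lacking apelin-13 for full effect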
# APJ ag: activates the human apelin receptor APJ; CHO-K1 APJ PathHunter beta-arrestin, luminescence; 0% DMSO wells, 100% apelin; 330,000 tested, 0.11% active; P35414; activation, % at 20 µM;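 active = activation more than six SD over the plate average, tested at 20 µM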;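 note: 0% = DMSO alone and 100% = apelin-13 at 10 nM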
#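 Test system: CHO-K1 APJ beta-arrestin complementation cell line. Amount: cell density 1000 per well. Controls: DMSO negative, 10 nM Apelin-13 positive. Signal: luminescent beta-gal fragment complementation, chemiluminescent substrate. Read-out basis: agonist-driven arrestin binding to APJ. Timing: compound stimulation 90 min at 25 °C, detection 60 min.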
# CCR6 antag: antagonists of human CCR6 receptor. CHO-K1 CCR6 PathHunter beta-arrestin, luminescence, CCL20-stimulated. P51684. 340,000 tested, 0.49% active. inhibition, % at 20 µM;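 active = compounds whose inhibition of the agonist-driven luminescence signal at 20 µM reaches about 50%, limit read from the data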;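 note: cells stimulated with CCL20 at 14 nM final; plate controls were DMSO with CCL20 for no effect and DMSO without agonist for full effect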
# EBI2 antag: blocks human EBI2 receptor beta-arrestin signaling | EBI2 beta-arrestin recruitment, luminescence, 7a,25-OHC stimulated | inhibition, % at 5 µM | 360,000 tested, 0.81% active | AID 651636; in the data active = inhibition above about 38%;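 note: enzyme fragment complementation signal reports receptor beta-arrestin coupling in cells; 0% = agonist plus DMSO wells and 100% = wells without agonist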
# Target sequence (P32249 whole entry, looked up, the tested form may be a part): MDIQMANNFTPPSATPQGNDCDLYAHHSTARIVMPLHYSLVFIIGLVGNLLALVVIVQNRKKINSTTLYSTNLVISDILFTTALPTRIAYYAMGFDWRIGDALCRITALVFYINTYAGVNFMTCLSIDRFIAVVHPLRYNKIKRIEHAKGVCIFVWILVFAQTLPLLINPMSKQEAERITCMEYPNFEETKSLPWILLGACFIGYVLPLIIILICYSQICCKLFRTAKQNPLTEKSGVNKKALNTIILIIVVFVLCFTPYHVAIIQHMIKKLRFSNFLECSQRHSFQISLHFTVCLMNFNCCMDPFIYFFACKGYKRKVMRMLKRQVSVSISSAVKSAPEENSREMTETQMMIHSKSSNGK
# GAA850 FXN act: increases GAA850 frataxin promoter reporter activity; HEK293 lucGAA850 FXN promoter luciferase reporter, 24 h; percent of 10 µM SAHA response; activation, % at 6 µM; 360,000 tested, 0.56% active; AID 540364;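 active = activation above the average of all compounds screened plus 3 SD, cutoff fixed separately per campaign, cut at about 7.5% in these data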;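 note: 0% = DMSO wells and 100% = 10 µM SAHA wells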
# CXCR6 block: inhibitors of human CXCR6 receptor; AID 602244; O00574; 360,000 tested, 0.36% active; CHO-K1 PathHunter CXCR6 beta-arrestin, luminescence; inhibition, % at 20 µM; in the data active = inhibition above about 34%, passing the limit was not always enough;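 note: antagonist mode with CXCL16 agonist at 10 nM final; 0% = 10 nM CXCL16 with DMSO and 100% = unstimulated wells without agonist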
# CXCR6 confirm: CXCR6 antagonism confirmation, single concentration. shares compounds with CXCR6 block. CHO-K1 CXCR6 PathHunter beta-arrestin, luminescence. inhibition, % at 20 µM. 700 tested, 65% active. AID 602409;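 active = mean inhibition over four retests above 40%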;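 note: receptor stimulated with 10 nM CXCL16 agonist; beta-galactosidase fragment complementation upon beta-arrestin recruitment to receptor; plate controls were CXCL16 plus DMSO for no effect and DMSO without CXCL16 for full effect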
# The depositor's hits bear a star; x = no result given.
SMILES,APJ antag,APJ ag,CCR6 antag,EBI2 antag,GAA850 FXN act,CXCR6 block,CXCR6 confirm
COc1cc(NC(=O)CCc2nnc3ccc(N4CCOCC4)nn23)cc(OC)c1OC,3,-3,3,-2,2,-3,x
Cc1ccc(Cc2c(-c3ccc(F)cc3)nc3cc(C)ccn23)cc1,x,x,x,3,7,19,x
COc1ccc([C@H]2CC(=O)C=C(c3ccc(O)cc3)C2)cc1OC,5,-3,5,18,2,1,x
O=[N+]([O-])c1cc2oc3c(c2c(C=NCc2ccccc2)c1O)CCCC3,-16,3,46,8,0,44*,59*
c1ccc2cc(C3OCC4(CCCC4)CO3)ccc2c1,x,x,x,-7,5,0,x
Cc1ccc(Oc2ccccc2NC(=O)CN2C(=O)NC3(CCCC3)C2=O)cc1,-1,1,-7,-5,2,43*,10
CCCCN(C=O)c1c(CC)nc2ccc(C(=O)NCCCN3CCCC3=O)cn12,x,x,x,-8,0,-3,x
CC1=CC(C)(C)N2C(=O)C(=Nc3ccc(O)cc3)c3cccc1c32,10,-3,49,-33,3,48*,48*
COc1ccc2oc3c(ccc[n+]3C)c(=O)c2c1,x,x,x,2,x,4,x
C=C1C(=O)C23CCC4C(C)(C(=O)OC)CCCC4(C)C2CCC1(O)C3 (centres undefined),x,x,86*,78*,-15,79*,89*
Cc1nnc(Sc2cc(NCCO)c([N+](=O)[O-])c3nonc23)s1,x,x,68*,9,0,71*,76*
NS(=O)(=O)c1ccc(CNC(=O)NC23CC4CC(CC(C4)C2)C3)cc1,-15,-5,-1,-10,2,61*,3
O=C(NN=Cc1c(O)ccc2ccccc12)c1ccc2c(c1)OCO2,13,-3,6,0,-5,-3,x
COc1ccccc1-c1ccc2c(c1)C(C)(Cc1ccc(Cl)cc1)C(=O)N2 (centres undefined),x,x,x,-5,2,1,x
O=C(COc1ccc(F)cc1Cl)Nc1nc(-c2ccccn2)cs1,8,-3,x,-4,0,46*,38
CCN(C[C@H]1N[C@@](C)(C(=O)OC)[C@H]2C(=O)N(C)C(=O)[C@@H]12)C(=O)COc1ccccc1,-4,-2,9,-9,0,-9,x
NC(=S)N/N=C/c1ncc(C(F)(F)F)cc1Cl,58*,-7,74*,4,-6,61*,90*
CCOc1ccccc1NC(=O)COC(=O)COc1c(Cl)cc(Cl)c2ccc(C)nc12,-11,-3,6,-5,1,7,x
O=C(NC(=S)Nc1ccccc1O)c1cncc(Br)c1,28,-6,66*,5,4,47*,48*
COCCCn1c(N)c(-c2nc3ccccc3n2C)c2nc3ccccc3nc21,5,-8,x,5,-2,43*,65*
CC(NC(=O)CCC(=O)NCc1ccc(F)cc1)c1ccccc1 (centres undefined),-9,-3,18,7,-1,80*,-4
CCOC(=O)c1c(C)oc2c1c(C=NCc1ccccn1)c(O)c1ccccc12,x,x,77*,42,0,98*,64*
CCOC(=O)C1=NN(C(=O)c2ccccc2)C(O)(c2ccc(C)cc2)C1 (centres undefined),-3,-3,12,-3,2,8,x
O=C(c1ccco1)N1CCN(Cc2cn[nH]c2-c2ccc(F)cc2F)CC1,12,3,5,-4,0,57*,12
c1ccc(N2CC3COc4ccccc4C3=N2)cc1 (centres undefined),x,x,-1,3,4,-10,x
SMILES,APJ antag,APJ ag,CCR6 antag,EBI2 antag,GAA850 FXN act,CXCR6 block,CXCR6 confirm
CC(NC(=O)C1CCN(Cc2ccc(Oc3ccccc3)cc2)CC1)c1cccc2ccccc12 (centres undefined),x,x,x,3,-2,6,x
Cc1ccc2c(C)ccc(O)c2n1,35,-6,83*,-11,-2,65*,76*
CC(=O)N1c2ccc(S(=O)(=O)NCC3CCC(C(=O)NCc4ccc(C)o4)CC3)cc2CC1C (centres undefined),13,-1,7,-9,-1,-6,x
COc1ccc(/C=C2/CCC(CN3CCOCC3)C2=O)cc1 (centres undefined),x,x,87*,36,3,70*,70*
CCCCN1C(C(=O)Nc2ncccn2)=C(O)c2ccccc2S1(=O)=O,8,-3,7,2,-1,6,x
COc1cc2c(cc1OC)CN(C(=O)CSc1nc(N)c(C#N)cc1C#N)CC2,6,-3,-16,-3,-2,46*,4
Nc1cccc2c1C(=O)N(C(=O)/C=C/c1ccc(F)cc1)C2=O,36,0,61*,2,3,48*,38
FC(F)Sc1ccc(NC(=S)NC2CCCCC2)cc1,-5,2,-11,7,3,57*,4
CCCCCCN1C[C@@H](n2cc(C3CC3)nn2)[C@H](O)C[C@@H]1c1ccccc1,x,x,x,4,-1,2,x
CC1CCCCN1C(=O)CN1C(=O)c2ccccc2S1(=O)=O (centres undefined),5,-1,-1,-6,2,6,x
CN(C)CC1CC/C(=C\c2ccc(O)cc2)C1=O (centres undefined),x,x,86*,31,-12,75*,77*
CC(C)NC(=O)C(C)Oc1ccc(S(=O)(=O)NCc2ccc3c(c2)OCO3)cc1 (centres undefined),11,0,1,7,0,-4,x
CCC1(C)Cc2ccccc2-c2nc(NN)[nH]c(=O)c21 (centres undefined),22,-8,31,0,1,9,x
Nc1nc(N)c2c(ccc3c2ccn3Cc2cccc([N+](=O)[O-])c2)n1,x,x,x,-45,x,62*,68*
CC1CCC2(CC1)NC(=O)N(CC(=O)N1CCN(c3ccccc3)CC1)C2=O (centres undefined),-3,-1,3,-14,2,-1,x
CN(C)c1cccc(C(=O)NCCCSc2ccccc2)c1,17,1,9,4,2,-3,x
CCOc1cc(CNCCO)c(Cl)cc1OCC(=O)NCCc1ccccc1,-7,-1,-6,8,-3,71*,13
CCN(CC)CC(C)(C)C(=O)/C=C/c1ccc(/C=C/C(=O)C(C)(C)CN(CC)CC)cc1,x,x,113*,78*,-16,98*,95*
CCCc1ccc(OC(=O)c2cccs2)cc1,11,-4,5,-2,-2,50*,-2
CCCCc1ccc(NC(=O)CC(C)=O)cc1,-15,1,5,-10,1,-2,x
